Measurements published in ChEMBL document CHEMBL2331121, “Design, synthesis, and pharmacological characterization of N- and O-substituted 5,6,7,8-tetrahydro-4H-isoxazolo[4,5-d]azepin-3-ol analogues: novel 5-HT(2A)/5-HT(2C) receptor agonists with pro-cognitive properties” (J Med Chem, 2013).
The source made the active and inactive calls. No cut-off for these calls is given here.

Key:
[1] = molecular target: T1, 5-hydroxytryptamine receptor 2C (Homo sapiens) (UniProt P28335); assay: Agonist activity at human 5HT2C receptor expressed in HEK293 cells assessed as induction of intracellular calcium release by fluorescence assay relative to 5HT; type: functional, cell-based
T1 sequence (whole entry): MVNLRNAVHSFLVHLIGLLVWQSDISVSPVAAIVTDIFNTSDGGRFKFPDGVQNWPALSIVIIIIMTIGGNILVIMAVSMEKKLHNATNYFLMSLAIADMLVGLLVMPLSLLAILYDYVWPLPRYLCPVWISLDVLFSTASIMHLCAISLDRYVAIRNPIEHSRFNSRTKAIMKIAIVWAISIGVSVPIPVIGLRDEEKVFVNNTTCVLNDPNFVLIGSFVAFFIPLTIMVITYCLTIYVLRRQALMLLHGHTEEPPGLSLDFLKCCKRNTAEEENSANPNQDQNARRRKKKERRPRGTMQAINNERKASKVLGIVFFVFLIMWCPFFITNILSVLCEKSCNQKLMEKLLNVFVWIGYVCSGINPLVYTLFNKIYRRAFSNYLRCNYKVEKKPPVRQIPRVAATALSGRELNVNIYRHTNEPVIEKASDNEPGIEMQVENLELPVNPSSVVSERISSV
Method in brief: (§1)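 Stable polyclonal 5-HT2A or 5-HT2C HEK293 cells seeded on poly-D-lysine plates (6 × 10⁴ cells/well). Next day loaded with Fluo-4/AM for 1 h at 37 °C in HBSS/20 mM HEPES/1 mM CaCl₂/1 mM MgCl₂/2.5 mM probenecid, pH 7.4. Fluorescence (485 ex/525 em) recorded before and up to 90 s after agonist. Response relative to 5-HT on the same plate. Duplicate, at least three times.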

[2] = molecular target: T2, 5-hydroxytryptamine receptor 2A (Homo sapiens, UniProt P28223); assay: Agonist activity at human 5HT2A receptor expressed in HEK293 cells assessed as induction of intracellular calcium release by fluorescence assay relative to 5HT; type: functional, cell-based; method in brief: as §1
[3] = molecular target: T2, 5-hydroxytryptamine receptor 2A; assay: Agonist activity at human 5HT2A receptor expressed in HEK293 cells assessed as induction of intracellular calcium release measured for 90 secs by fluorescence assay; type: functional, cell-based
[4] = molecular target: T3, 5-hydroxytryptamine receptor 2C (Homo sapiens, UniProt P28335); assay: Agonist activity at human 5HT2C receptor expressed in HEK293 cells assessed as induction of intracellular calcium release measured for 90 secs by fluorescence assay; type: functional, cell-based
T3 sequence (P28335 whole entry): T1 sequence (whole entry)

[5] = molecular target: T2, 5-hydroxytryptamine receptor 2A; assay: Agonist activity at human 5HT2A receptor expressed in HEK293 cells assessed as induction of intracellular calcium release at 1 mM measured for 90 secs by fluorescence assay; type: functional, cell-based
Method in brief: (§2)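 Stable polyclonal h5-HT2A or h5-HT2C HEK293 cells plated on poly-D-lysine wells, loaded next day with Fluo-4/AM for 1 h at 37 °C. Buffer was HBSS with 20 mM HEPES, 1 mM CaCl₂, 1 mM MgCl₂, 2.5 mM probenecid, pH 7.4. Fluorescence read at 485/525 nm before and up to 90 s after agonist addition. Responses normalised to 5-HT on the same plate. Duplicate, 4−10 experiments.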

[6] = molecular target: T2, 5-hydroxytryptamine receptor 2A; assay: Antagonist activity at human 5HT2A receptor expressed in HEK293 cells assessed as inhibition of 5HT-induced intracellular calcium release at 1 mM measured for 90 secs by fluorescence assay; type: functional, cell-based
Method in brief: (§3)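 Fluo-4/Ca²⁺ read-out in stable h5-HT2A or h5-HT2C HEK293 cells (HBSS/HEPES/probenecid buffer, pH 7.4). Antagonist was added after the dye-loading wash, then cells were challenged with an EC₇₅−EC₈₅ concentration of 5-HT. Emission at 525 nm was monitored up to 90 s after agonist addition. Duplicate, repeated in independent experiments.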

[7] = molecular target: T1, 5-hydroxytryptamine receptor 2C (Homo sapiens); assay: Agonist activity at human 5HT2C receptor expressed in HEK293 cells assessed as induction of intracellular calcium release at 1 mM measured for 90 secs by fluorescence assay; type: functional, cell-based; method in brief: as §2
[8] = molecular target: T1, 5-hydroxytryptamine receptor 2C (Homo sapiens); assay: Antagonist activity at human 5HT2C receptor expressed in HEK293 cells assessed as inhibition of 5HT-induced intracellular calcium release at 1 mM measured for 90 secs by fluorescence assay; type: functional, cell-based; method in brief: as §3
[9] = molecular target: T4, 5-hydroxytryptamine receptor 2C (Rattus norvegicus) (UniProt P08909); assay: Displacement of [125I]-N-(p-I-Bn)-THAZ from 5HT2C in rat cerebral cortex membrane at 300 uM after 1 hr by scintillation counting analysis; type: cell membranes
T4 sequence (whole entry): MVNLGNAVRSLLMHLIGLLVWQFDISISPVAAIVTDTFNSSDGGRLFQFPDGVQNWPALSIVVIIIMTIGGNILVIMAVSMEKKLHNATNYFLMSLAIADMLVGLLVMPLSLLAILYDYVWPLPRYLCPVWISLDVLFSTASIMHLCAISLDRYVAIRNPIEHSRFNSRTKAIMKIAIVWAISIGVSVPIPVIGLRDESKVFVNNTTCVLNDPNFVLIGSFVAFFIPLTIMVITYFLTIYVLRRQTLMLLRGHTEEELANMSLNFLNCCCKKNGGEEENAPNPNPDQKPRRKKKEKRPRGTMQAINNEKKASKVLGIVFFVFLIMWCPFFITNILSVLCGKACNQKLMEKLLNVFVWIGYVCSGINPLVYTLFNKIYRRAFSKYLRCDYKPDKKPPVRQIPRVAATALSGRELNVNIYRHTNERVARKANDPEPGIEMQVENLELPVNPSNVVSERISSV

[10] = molecular target: T3, 5-hydroxytryptamine receptor 2C; assay: Displacement of [3H]mesulergine from human 5HT2C receptor expressed in tsA201 cell membranes after 1 hr by scintillation counting analysis
[11] = molecular target: T2, 5-hydroxytryptamine receptor 2A; assay: biochemical; type: cell-based, tsA201
[12] = molecular target: T2, 5-hydroxytryptamine receptor 2A; assay: Agonist activity at human 5HT2A receptor expressed in HEK293 cells assessed as accumulation of IP1 incubated for 1 hr at 37 degC followed by 15 mins at RT by TR-FRET assay relative to 5HT; type: functional, cell-based
Method in brief: (§4)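 Polyclonal HEK293 lines stably expressing human 5-HT2A (variant 1) or 5-HT2C (INI isoform), detached and suspended at 1 × 10⁷ cells/mL in HBSS with 20 mM HEPES, 1 mM CaCl₂, 1 mM MgCl₂, pH 7.4. Ligands in buffer with 40 mM LiCl. Incubated 1 h at 37 °C, then 15 min RT. IP1 read by HTRF 665/615 ratio. Triplicate, at least four times.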

[13] = molecular target: T1, 5-hydroxytryptamine receptor 2C (Homo sapiens); assay: Agonist activity at human 5HT2C receptor expressed in HEK293 cells assessed as accumulation of IP1 incubated for 1 hr at 37 degC followed by 15 mins at RT by TR-FRET assay relative to 5HT; type: functional, cell-based; method in brief: as §4
[14] = molecular target: T3, 5-hydroxytryptamine receptor 2C; assay: Agonist activity at human 5HT2C receptor expressed in HEK293 cells assessed as accumulation of IP1 incubated for 1 hr at 37 degC followed by 15 mins at RT by TR-FRET assay; type: functional, cell-based
[15] = molecular target: T2, 5-hydroxytryptamine receptor 2A; assay: Agonist activity at human 5HT2A receptor expressed in HEK293 cells assessed as accumulation of IP1 incubated for 1 hr at 37 degC followed by 15 mins at RT by TR-FRET assay; type: functional, cell-based

T2 sequence (P28223 whole entry): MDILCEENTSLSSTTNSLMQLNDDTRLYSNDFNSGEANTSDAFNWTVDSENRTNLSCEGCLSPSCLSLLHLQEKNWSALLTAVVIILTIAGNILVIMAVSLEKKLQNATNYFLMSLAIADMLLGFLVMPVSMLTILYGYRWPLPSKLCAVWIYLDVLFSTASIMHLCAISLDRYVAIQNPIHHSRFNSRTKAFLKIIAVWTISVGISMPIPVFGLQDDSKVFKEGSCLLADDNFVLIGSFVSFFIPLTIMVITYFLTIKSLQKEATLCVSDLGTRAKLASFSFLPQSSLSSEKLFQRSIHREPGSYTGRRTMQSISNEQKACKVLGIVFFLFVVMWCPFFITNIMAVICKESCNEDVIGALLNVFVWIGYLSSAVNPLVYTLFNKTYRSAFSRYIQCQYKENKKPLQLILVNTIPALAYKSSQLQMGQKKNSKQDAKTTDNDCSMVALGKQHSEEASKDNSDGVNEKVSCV

SMILES | Activity [5] | Activity [6] | Activity [7] | Activity [8] | EC50 ([3]; hek293, read-out: EC50) | EC50 ([3]; read-out: pEC50 (converted)) | EC50 ([4]; hek293, read-out: EC50) | EC50 ([4]; read-out: pEC50 (converted)) | Ki [10] | other results
C[C@H](N)Cn1ccc2cc(F)c(Cl)cc21 |  |  |  |  |  |  |  |  |  | Emax [1]: 111%; Emax [2]: 117%; EC50 ([3]; read-out: EC50): 0.027 µM; EC50 ([4]; read-out: EC50): 0.0047 µM
O=C1Nc2cc(Cl)c(Cl)cc2N2CCNCC12 (stereo unspecified) |  |  |  |  |  |  |  |  |  | Emax [1]: 95%; Emax [2]: 110%; EC50 ([3]; read-out: EC50): 0.012 µM; EC50 ([4]; read-out: EC50): 0.0073 µM
CCn1oc2c(c1=O)CNCC2 | inactive | inactive | inactive | inactive | > 1000 µM | > 1000 µM | > 1000 µM | > 1000 µM |  | 
NC[C@H](O)c1ccc(O)c(O)c1 |  |  |  |  |  |  |  |  |  | Activity [9]: inactive
CC(=O)OCC[N+](C)(C)C |  |  |  |  |  |  |  |  |  | Activity [9]: inactive
O=c1c2c(on1Cc1ccccc1)CCCNC2 | inactive | inactive | inactive | inactive | > 1000 µM | > 1000 µM | > 1000 µM | > 1000 µM |  | 
Oc1noc2c1CCNCC2 | inactive | inactive | inactive | inactive | > 1000 µM | > 1000 µM | > 1000 µM | > 1000 µM | > 300 µM | Ki ([11]; read-out: Ki): > 300 µM; Ki ([11]; read-out: pKi (converted)): > 316 µM
CN1CCc2on(C)c(=O)c2CC1 | inactive | inactive | inactive | inactive | > 1000 µM | > 1000 µM | > 1000 µM | > 1000 µM | > 300 µM | Ki ([11]; read-out: Ki): > 300 µM; Ki ([11]; read-out: pKi (converted)): > 316 µM
Cn1c2c(c3ccccc31)CCNCC2 [PNU-22394] |  |  |  |  |  |  |  |  |  | Emax [1]: 101%; Emax [2]: 102%; Emax [12]: 98%; EC50 ([3]; read-out: EC50): 0.023 µM; EC50 ([4]; read-out: EC50): 0.0077 µM; Emax [13]: 97%; EC50 [14]: 0.12 µM; EC50 [15]: 0.21 µM
CCOc1noc2c1CCNCC2 |  |  |  |  |  |  |  |  | 100 µM | Emax [1]: 67%; Emax [2]: 42%; EC50 ([3]; read-out: EC50): 7.9 µM; EC50 ([4]; read-out: EC50): 3 µM; Ki ([11]; read-out: Ki): 100 µM
CCn1oc2c(c1=O)CCNC2 | inactive | inactive | inactive | inactive | > 1000 µM | > 1000 µM | > 1000 µM | > 1000 µM |  | 
CCOc1noc2c1CCN(C)CC2 | inactive | inactive | inactive | inactive | > 1000 µM | > 1000 µM | > 1000 µM | > 1000 µM | > 300 µM | Ki ([11]; read-out: Ki): > 300 µM; Ki ([11]; read-out: pKi (converted)): > 316 µM
NCCCC(=O)O |  |  |  |  |  |  |  |  |  | Activity [9]: inactive
O=c1c2c(on1Cc1cccc(I)c1)CCNCC2 |  |  |  |  |  |  |  |  | 4.8 µM | 
O=c1c2c(on1Cc1ccccc1I)CCNCC2 |  |  |  |  |  |  |  |  | 7.2 µM | 
NCCc1ccc(O)c(O)c1 |  |  |  |  |  |  |  |  |  | Activity [9]: inactive
CCOc1noc2c1CCNC2 | inactive | inactive | inactive | inactive | > 1000 µM | > 1000 µM | > 1000 µM | > 1000 µM |  | 
N[C@@H](CCC(=O)O)C(=O)O |  |  |  |  |  |  |  |  |  | Activity [9]: inactive
CCn1oc2c(c1=O)CCN(C)CC2 | inactive | inactive | inactive | inactive | > 1000 µM | > 1000 µM | > 1000 µM | > 1000 µM | > 300 µM | Ki ([11]; read-out: Ki): > 300 µM; Ki ([11]; read-out: pKi (converted)): > 316 µM
Cn1oc2c(c1=O)CNCC2 | inactive | inactive | inactive | inactive | > 1000 µM | > 1000 µM | > 1000 µM | > 1000 µM |  | 
O=c1c2c(on1Cc1ccccc1)CCNC2 | inactive | inactive | inactive | inactive | > 1000 µM | > 1000 µM | > 1000 µM | > 1000 µM |  | 
